Measurements as given in paper PMC4501086 (Nature, 2014).
Read-outs that look alike come from different tables or passages of the source.

What was measured:
[1] = tested on: CD69 expression in anti-IgM stimulated whole blood; assay: anti-IgM stimulated human whole blood, FACS for CD69; type: cell-based; conditions: read-out: anti-IgM stimulated whole blood CD69 expression IC50
p110β = p110β (Homo sapiens, UniProt P42338); assay: PI3K isoform inhibition, Ki and IC50; type: biochemical
p110γ = p110γ (Homo sapiens, UniProt P48736); assay: PI3K isoform inhibition, Ki and IC50; type: biochemical
4T1 cells = assay: Proliferation of 4T1 cells in vitro; type: cell-based, mouse; conditions: 4 h treatment, washing, MTS staining after 48 h culture
4T1 tumour = assay: 4T1 breast cancer model, orthotopic in mammary fat pad, oral PI-3065; type: in vivo, female WT BALB/c mice; conditions: 75 mg/kg daily per os
Outline: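 Luciferase-labelled 4T1 cells (10^5) inoculated into the mammary/breast fat pad 12 h after the first oral dose of vehicle or test compound (75 mg/kg daily, 36 days). Tumour growth followed by luciferase imaging and caliper volume. Tumour weight and luciferase activity measured in tumours excised 35 days after inoculation. Metastasis incidence by H&E histology as % of tumour-bearing mice. Body weight change from day 0. Mann-Whitney test.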

p110δ = p110δ (Homo sapiens, UniProt O00329); assay: PI3K isoform inhibition, Ki and IC50; type: biochemical
72 protein kinases = assay: KinaseProfiler assay; type: biochemical; conditions: at ≤ 10 μM
p110α = p110α (Homo sapiens, UniProt P42336); assay: PI3K isoform inhibition, Ki and IC50; type: biochemical
[2] = tested on: pancreatic ductal adenocarcinoma (PDAC); assay: KPC model of pancreatic ductal adenocarcinoma, treatment of palpable disease; type: in vivo, KPC mice
Outline: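 KPC mice (endogenous mutant KrasG12D and p53R172H in Pdx1+ pancreatic cells) developed palpable disease before vehicle or test compound (75 mg/kg) began. Read-outs were survival, macrometastases and pathology by H&E, Treg (% of CD4+) and CD44high cells (% of CD8+) in draining lymph nodes, and CD8+ cells (% of CD45+) in normal pancreas versus PDAC lesions. Mann-Whitney test.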

[3] = tested on: chronic lymphocytic leukaemia (CLL) and non-Hodgkin's lymphoma; conditions: cited from earlier work
[4] = 36 consecutive days, 4T1 tumour-bearing mice
[5] = 75 mg/kg, treatment after palpable disease

Sequence of p110γ (P48736 whole entry, species assumed, canonical isoform): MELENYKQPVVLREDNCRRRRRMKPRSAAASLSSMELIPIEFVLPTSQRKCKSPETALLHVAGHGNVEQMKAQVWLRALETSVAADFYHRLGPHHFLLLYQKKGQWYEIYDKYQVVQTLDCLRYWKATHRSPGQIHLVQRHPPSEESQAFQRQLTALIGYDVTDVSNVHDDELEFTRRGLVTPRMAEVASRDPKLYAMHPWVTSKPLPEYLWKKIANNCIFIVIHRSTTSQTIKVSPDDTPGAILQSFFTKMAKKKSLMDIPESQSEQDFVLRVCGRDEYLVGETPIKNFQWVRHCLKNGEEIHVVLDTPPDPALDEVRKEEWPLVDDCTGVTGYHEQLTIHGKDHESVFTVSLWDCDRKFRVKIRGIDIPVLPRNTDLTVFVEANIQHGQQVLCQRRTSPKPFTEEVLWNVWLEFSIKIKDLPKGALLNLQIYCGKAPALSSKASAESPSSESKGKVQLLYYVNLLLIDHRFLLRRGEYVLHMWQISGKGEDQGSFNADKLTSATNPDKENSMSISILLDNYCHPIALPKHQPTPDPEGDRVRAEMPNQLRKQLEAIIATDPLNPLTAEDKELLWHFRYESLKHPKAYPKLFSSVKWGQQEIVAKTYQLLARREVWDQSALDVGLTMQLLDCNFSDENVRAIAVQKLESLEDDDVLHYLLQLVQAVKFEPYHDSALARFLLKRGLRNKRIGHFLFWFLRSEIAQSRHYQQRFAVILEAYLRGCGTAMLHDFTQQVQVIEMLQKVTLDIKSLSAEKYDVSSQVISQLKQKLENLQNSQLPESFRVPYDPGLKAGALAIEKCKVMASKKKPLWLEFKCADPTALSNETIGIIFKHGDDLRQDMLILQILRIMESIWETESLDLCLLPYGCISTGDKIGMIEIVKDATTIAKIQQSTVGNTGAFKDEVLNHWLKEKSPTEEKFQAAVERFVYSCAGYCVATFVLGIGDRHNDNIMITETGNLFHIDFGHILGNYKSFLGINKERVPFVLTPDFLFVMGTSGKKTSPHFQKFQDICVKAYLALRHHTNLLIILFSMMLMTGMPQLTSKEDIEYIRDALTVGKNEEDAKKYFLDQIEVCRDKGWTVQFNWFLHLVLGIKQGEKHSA
Sequence of p110β (P42338 whole entry, species assumed, canonical isoform): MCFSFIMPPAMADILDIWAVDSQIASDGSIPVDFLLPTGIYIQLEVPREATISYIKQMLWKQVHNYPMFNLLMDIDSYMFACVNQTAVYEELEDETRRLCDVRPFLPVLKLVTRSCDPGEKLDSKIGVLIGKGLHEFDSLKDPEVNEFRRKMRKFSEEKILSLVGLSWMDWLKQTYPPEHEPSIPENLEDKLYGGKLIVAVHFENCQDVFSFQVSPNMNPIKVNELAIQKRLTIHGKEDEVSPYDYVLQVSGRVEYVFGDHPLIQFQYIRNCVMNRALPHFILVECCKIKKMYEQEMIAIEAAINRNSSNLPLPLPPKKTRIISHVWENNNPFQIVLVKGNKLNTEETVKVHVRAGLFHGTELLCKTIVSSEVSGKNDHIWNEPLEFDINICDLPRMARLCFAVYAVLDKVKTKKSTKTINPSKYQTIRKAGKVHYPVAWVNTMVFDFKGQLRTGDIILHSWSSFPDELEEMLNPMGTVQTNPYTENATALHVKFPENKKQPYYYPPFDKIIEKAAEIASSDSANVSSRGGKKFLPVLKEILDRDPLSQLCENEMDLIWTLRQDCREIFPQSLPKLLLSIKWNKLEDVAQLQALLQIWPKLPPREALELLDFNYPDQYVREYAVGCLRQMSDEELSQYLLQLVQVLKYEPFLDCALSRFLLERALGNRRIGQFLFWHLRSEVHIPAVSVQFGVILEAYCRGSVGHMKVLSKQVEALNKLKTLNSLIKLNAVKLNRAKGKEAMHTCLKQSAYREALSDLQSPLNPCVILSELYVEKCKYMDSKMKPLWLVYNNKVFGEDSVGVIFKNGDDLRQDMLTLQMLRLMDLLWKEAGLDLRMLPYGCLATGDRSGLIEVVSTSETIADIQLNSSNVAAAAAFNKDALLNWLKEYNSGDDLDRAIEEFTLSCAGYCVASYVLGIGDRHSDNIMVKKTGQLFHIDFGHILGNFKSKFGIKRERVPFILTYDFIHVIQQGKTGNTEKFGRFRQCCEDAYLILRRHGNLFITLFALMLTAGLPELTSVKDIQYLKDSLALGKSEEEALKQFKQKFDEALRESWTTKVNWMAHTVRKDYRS
Sequence of p110β (P27986 whole entry partner, species assumed, canonical isoform): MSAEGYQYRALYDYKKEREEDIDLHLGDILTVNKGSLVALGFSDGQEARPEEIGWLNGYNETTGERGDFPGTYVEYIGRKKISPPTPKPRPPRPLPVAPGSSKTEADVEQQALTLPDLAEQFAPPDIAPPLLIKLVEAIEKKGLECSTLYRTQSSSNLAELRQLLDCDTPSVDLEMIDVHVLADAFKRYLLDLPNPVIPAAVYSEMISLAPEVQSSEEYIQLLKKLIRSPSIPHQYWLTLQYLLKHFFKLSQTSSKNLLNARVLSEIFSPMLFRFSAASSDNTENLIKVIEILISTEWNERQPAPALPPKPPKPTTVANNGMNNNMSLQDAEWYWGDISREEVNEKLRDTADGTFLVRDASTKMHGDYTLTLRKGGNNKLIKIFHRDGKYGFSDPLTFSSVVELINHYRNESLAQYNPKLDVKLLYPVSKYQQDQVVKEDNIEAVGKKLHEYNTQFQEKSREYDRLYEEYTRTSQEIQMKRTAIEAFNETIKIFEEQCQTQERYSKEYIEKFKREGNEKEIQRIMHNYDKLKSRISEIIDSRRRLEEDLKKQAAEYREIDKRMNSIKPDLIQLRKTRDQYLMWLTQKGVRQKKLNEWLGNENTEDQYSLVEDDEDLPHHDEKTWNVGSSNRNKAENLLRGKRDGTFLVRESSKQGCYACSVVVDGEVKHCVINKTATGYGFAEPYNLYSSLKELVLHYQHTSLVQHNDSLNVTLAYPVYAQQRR
Sequence of p110α (P42336 whole entry, species assumed, canonical isoform): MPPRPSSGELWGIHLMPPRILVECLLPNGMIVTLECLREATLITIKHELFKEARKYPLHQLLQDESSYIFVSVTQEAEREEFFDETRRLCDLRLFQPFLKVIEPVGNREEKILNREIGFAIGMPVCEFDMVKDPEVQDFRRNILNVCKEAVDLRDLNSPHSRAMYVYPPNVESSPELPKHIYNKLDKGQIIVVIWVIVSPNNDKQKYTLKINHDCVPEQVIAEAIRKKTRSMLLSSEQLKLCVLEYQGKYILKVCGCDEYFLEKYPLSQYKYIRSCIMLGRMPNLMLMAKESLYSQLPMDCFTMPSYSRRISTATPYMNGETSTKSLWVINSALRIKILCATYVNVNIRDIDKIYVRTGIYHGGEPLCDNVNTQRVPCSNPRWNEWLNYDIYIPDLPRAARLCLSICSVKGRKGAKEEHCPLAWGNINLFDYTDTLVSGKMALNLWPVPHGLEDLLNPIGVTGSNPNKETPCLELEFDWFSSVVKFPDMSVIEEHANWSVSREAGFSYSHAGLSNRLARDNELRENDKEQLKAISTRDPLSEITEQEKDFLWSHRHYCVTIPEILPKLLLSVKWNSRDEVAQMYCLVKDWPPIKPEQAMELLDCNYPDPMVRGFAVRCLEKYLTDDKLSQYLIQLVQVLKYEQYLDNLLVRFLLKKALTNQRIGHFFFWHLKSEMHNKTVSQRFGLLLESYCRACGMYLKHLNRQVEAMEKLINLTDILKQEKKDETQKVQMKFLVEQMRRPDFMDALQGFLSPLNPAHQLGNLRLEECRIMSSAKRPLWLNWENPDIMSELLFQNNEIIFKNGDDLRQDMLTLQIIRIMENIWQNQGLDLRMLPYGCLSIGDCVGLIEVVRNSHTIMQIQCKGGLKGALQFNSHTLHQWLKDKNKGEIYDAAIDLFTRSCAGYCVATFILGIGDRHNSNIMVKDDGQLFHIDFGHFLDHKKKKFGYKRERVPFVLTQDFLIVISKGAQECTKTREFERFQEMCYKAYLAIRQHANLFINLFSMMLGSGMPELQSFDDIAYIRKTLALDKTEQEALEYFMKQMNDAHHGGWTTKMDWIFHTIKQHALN
Sequence of p110α (P27986 whole entry partner, species assumed, canonical isoform): as the sequence (P27986 whole entry partner, species assumed, canonical isoform) above
Sequence of p110δ (O00329 whole entry, species assumed, canonical isoform): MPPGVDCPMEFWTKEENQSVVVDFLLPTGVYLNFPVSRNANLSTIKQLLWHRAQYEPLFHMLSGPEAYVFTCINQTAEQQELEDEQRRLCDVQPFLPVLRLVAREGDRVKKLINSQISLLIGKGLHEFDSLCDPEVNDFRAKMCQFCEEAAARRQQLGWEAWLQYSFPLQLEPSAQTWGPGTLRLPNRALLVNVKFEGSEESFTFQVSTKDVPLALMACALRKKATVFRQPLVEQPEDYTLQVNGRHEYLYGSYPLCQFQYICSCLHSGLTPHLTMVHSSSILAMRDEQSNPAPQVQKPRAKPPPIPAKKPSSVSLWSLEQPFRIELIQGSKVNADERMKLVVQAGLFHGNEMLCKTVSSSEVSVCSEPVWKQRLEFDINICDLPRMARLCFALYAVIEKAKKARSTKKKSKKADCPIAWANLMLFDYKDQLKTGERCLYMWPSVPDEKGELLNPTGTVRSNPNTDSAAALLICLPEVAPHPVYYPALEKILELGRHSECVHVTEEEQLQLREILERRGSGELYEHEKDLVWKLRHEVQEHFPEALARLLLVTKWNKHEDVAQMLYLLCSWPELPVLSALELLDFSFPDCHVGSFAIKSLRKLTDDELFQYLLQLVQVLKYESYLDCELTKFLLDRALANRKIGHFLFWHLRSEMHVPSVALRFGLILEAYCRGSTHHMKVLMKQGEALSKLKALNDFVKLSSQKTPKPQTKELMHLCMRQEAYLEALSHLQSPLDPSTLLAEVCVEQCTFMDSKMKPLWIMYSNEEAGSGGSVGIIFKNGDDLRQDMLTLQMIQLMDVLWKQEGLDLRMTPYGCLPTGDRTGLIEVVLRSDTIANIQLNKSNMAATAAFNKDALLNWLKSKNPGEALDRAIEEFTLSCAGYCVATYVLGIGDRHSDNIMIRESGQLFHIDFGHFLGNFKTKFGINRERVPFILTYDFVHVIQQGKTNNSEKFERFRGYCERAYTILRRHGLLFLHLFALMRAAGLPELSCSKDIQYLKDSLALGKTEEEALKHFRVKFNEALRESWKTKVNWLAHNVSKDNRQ
Sequence of p110δ (P27986 whole entry partner, species assumed, canonical isoform): as the sequence (P27986 whole entry partner, species assumed, canonical isoform) above

Row | SMILES | IC50 ([1]; human whole blood, anti-IgM, FACS for CD69) | IC50 (p110β) | Ki (p110β) | IC50 ([1]; Homo sapiens) | IC50 (p110γ) | Ki (p110γ) | in vitro growth inhibition of 4T1 cells (4T1 cells) | body weight loss (4T1 tumour; [4]) | tolerability of long-term administration (4T1 tumour; [4]) | 4T1 metastasis (4T1 tumour; 36 days) | 4T1 tumour growth (4T1 tumour; 36 days) | Ki (p110δ) | activity against 72 protein kinases (72 protein kinases) | Ki (p110α) | incidence of metastases and other disease-associated pathologies [2, 5] | survival of KPC mice [2, 5] | infiltrating CD8+ T cells in pancreatic lesions ([2]; 14 days after treatment) | levels of CD44high CD8+ lymphocytes in the draining lymph nodes ([2]; after 7 days of treatment) | relative abundance of peripheral Treg in lymph nodes ([2]; after 7 days of treatment) | therapeutic impact in patients [3]
1 | Cc1ccccc1-n1c(Cn2cnc3c(N)ncnc32)nc2cccc(C)c2c1=O [IC87114] | 3500 nM |  |  |  |  |  |  |  |  |  |  |  |  |  |  |  |  |  |  | 
2 | Fc1ccc2[nH]ccc2c1-c1nc(N2CCOCC2)c2sc(CN3CCN(CC4CC4)CC3)cc2n1 [PI-3065] |  | 600 nM | 130 nM | 38 nM | > 10 µM | 940 nM | not growth-inhibited | did not induce weight loss | well-tolerated | suppressed | suppressed | 1.5 nM | No significant activity | 110 nM | reduced | prolonged survival | relatively more | higher levels | reduced | 
3 | CC[C@H](Nc1ncnc2[nH]cnc12)c1nc2cccc(F)c2c(=O)n1-c1ccccc1 [Idelalisib] |  |  |  | 60 nM |  |  |  |  |  |  |  |  |  |  |  |  |  |  |  | impressive therapeutic impact
